Test results as given in ChEMBL document CHEMBL3877292, “Synthesis and evaluation of novel hybrids β-carboline-4-thiazolidinones as potential antitumor and antiviral agents” (Eur J Med Chem, 2016).

Assays:
[1] = Antiproliferative activity against human OVCAR3 cells after 48 hrs by SRB assay; format: functional; conditions: OVCAR-3, 48 h
In short: (§1)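 Cells grown in RPMI 1640 with 5% FBS, with penicillin/streptomycin in experimental cultures. Exposed in triplicate to 0.25, 2.5, 25 and 250 µg/mL in DMSO/RPMI for 48 h at 37 °C under 5% CO2. Plates were TCA-fixed before (T0) and after treatment, then stained with sulforhodamine B and read at 540 nm. GI50 was obtained by non-linear regression against untreated growth. Doxorubicin served as positive control.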

[2] = Antiproliferative activity against human MCF7 cells after 48 hrs by SRB assay; format: functional; conditions: MCF7, 48 h; in short: as §1
[3] = Antiproliferative activity against human NCI/ADR-RES cells after 48 hrs by SRB assay; format: functional; in short: as §1
[4] = Antiproliferative activity against human 786-0 cells after 48 hrs by SRB assay; format: functional; conditions: 786-0, 48 h; in short: as §1
[5] = Antiproliferative activity against human HT-29 cells after 48 hrs by SRB assay; format: functional; conditions: HT-29, 48 h; in short: as §1
[6] = Antiproliferative activity against human NCI-H460 cells after 48 hrs by SRB assay; format: functional; conditions: NCI-H460, 48 h; in short: as §1
[7] = Antiproliferative activity against human PC3 cells after 48 hrs by SRB assay; format: functional; conditions: PC-3, 48 h; in short: as §1
[8] = Antiproliferative activity against human UACC62 cells after 48 hrs by SRB assay; format: functional; conditions: UACC-62, 48 h; in short: as §1
[9] = Antiproliferative activity against human U251 cells after 48 hrs by SRB assay; format: functional; conditions: U-251, 48 h; in short: as §1
[10] = Cell cycle arrest in human 786-0 cells assessed as accumulation at G1 phase at 1.25 uM after 24 hrs by propidium iodide staining-based flow cytometry (Rvb=47.1+/-1%); format: functional
In short: (§2)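 786-0 cells seeded at 3×10^4 cells/mL and grown 24 h, then serum-starved 24 h to synchronise. Treated in DMSO/RPMI for 24 h alongside DMSO vehicle and colchicine control. 1×10^5 cells in PBS were stained with propidium iodide for 20 min in the dark at room temperature, then analysed by flow cytometry. Results are mean ± standard error % cells from three experiments in triplicate; ANOVA/Tukey.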

[11] = Cell cycle arrest in human 786-0 cells assessed as accumulation at S phase at 1.25 uM after 24 hrs by propidium iodide staining-based flow cytometry (Rvb=12.6+/-0.7%); format: functional; in short: as §2
[12] = Cell cycle arrest in human 786-0 cells assessed as accumulation at sub-G1 phase at 1.25 uM after 24 hrs by propidium iodide staining-based flow cytometry (Rvb=3.7+/-0.9%); format: functional; in short: as §2
[13] = Cell cycle arrest in human 786-0 cells assessed as accumulation at G2/M phase at 1.25 uM after 24 hrs by propidium iodide staining-based flow cytometry (Rvb=36.5+/-1.1%); format: functional; in short: as §2
[14] = tested on: Human alphaherpesvirus 1; test: Antiviral activity against Herpes simplex type I KOS; format: functional; conditions: Human alphaherpesvirus 1, KOS
[15] = Cytotoxicity against African green monkey Vero cells after 48 hrs by SRB assay; format: toxicity, cell-based; conditions: chlorocebus sabaeus
In short: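 Vero (ATCC CCL81) cells grown in DMEM with 10% FBS and gentamicin at 37°C, 5% CO2. Cells exposed in triplicate to 1000, 500, 100, 10, 1 and 0.1 µg/mL, with untreated cells as control. Viability read by sulforhodamine B colorimetry. CC50 is the concentration giving 50% cytotoxicity.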

[16] = Selectivity index, ratio of CC50 for Herpes simplex type I KOS infected African green monkey Vero cells to EC50 for Herpes simplex virus type 1 KOS; format: toxicity, cell-based; conditions: Herpes simplex virus type 1 KOS infected Vero cells, read-out: Ratio CC50/EC50
In short: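 SI calculated as CC50/EC50. CC50 is the 50% cytotoxic concentration on Vero cells by sulforhodamine B, tested in triplicate from 0.1 to 1000 µg/mL. EC50 is the concentration protecting 50% of cells against HSV-1, with acyclovir as HSV-1 standard and drug-free cells as control.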

SMILES	GI50 [1]	GI50 [2]	GI50 [3]	GI50 [4]	GI50 [5]	GI50 [6]	GI50 [7]	GI50 [8]	GI50 [9]	Activity [10]	Activity [11]	Activity [12]	Activity [13]	EC50 [14]	CC50 at 48 h [15]	selectivity ratio [16]
O=C1CS/C(=N\NC(=O)c2cc3c([nH]c4ccccc43)c(-c3cccc([N+](=O)[O-])c3)n2)N1	> 100 µM	40.1 µM	0.62 µM	16.1 µM	> 100 µM	> 100 µM										
O=C(NN1C(=O)CSC1c1cccs1)c1cc2c([nH]c3ccccc32)c(-c2ccccc2)n1 (stereo not given)	> 100 µM	> 100 µM	> 100 µM	> 100 µM	> 100 µM	> 100 µM	> 100 µM	> 100 µM	> 100 µM							
O=C(NN1C(=O)CSC1c1ccccc1Cl)c1cc2c([nH]c3ccccc32)c(-c2ccccc2)n1 (stereo not given)	> 100 µM	> 100 µM	> 100 µM	> 100 µM	> 100 µM	> 100 µM	> 100 µM	> 100 µM	> 100 µM							
COc1cc2c(c(OC)c1OC)-c1ccc(OC)c(=O)cc1[C@@H](NC(C)=O)CC2										18.3%	11%	9%	61.7%			
O=C(NN1C(=O)CSC1c1ccccc1)c1cc2c([nH]c3ccccc32)c(-c2ccccc2)n1 (stereo not given)	1.58 µM	19.1 µM	18.4 µM	> 100 µM	> 100 µM	> 100 µM	7.23 µM	80.4 µM	0.25 µM					2.15 µM	506 µM	235
CCN1C(=O)CS/C1=N\NC(=O)c1cc2c([nH]c3ccccc32)c(-c2cccc([N+](=O)[O-])c2)n1	> 100 µM	> 100 µM	3.27 µM	> 100 µM	> 100 µM	> 100 µM			> 100 µM					86.5 µM	1790 µM	20.7
CCN1C(=O)CS/C1=N\NC(=O)c1cc2c([nH]c3ccccc32)c(-c2ccc(OC)cc2)n1	6.52 µM	6.52 µM	12.2 µM		9.62 µM	8.56 µM			1.95 µM					26.6 µM	1730 µM	65.2
CCN1C(=O)CS/C1=N\NC(=O)c1cc2c([nH]c3ccccc32)c(-c2ccccc2)n1	> 100 µM	17.2 µM	8.89 µM		> 100 µM	> 100 µM			0.46 µM							
O=C(NN1C(=O)CSC1c1ccccc1)c1cc2c([nH]c3ccccc32)c(-c2ccccc2F)n1 (stereo not given)	0.73 µM	63.1 µM	> 100 µM	> 100 µM	> 100 µM	> 100 µM			84.1 µM					30.3 µM	637 µM	21
O=C1CS/C(=N\NC(=O)c2cc3c([nH]c4ccccc43)c(-c3ccccc3F)n2)N1	12.3 µM	11.9 µM	66.4 µM	20.3 µM	32.4 µM	21.1 µM			9.57 µM					19.6 µM	1070 µM	54.9
O=C1CS/C(=N\NC(=O)c2cc3c([nH]c4ccccc43)c(-c3ccccc3Cl)n2)N1	0.01 µM	1.42 µM	> 100 µM	6.1 µM	10.8 µM	3.85 µM								> 100 µM	766 µM	
CCN1C(=O)CS/C1=N\NC(=O)c1cc2c([nH]c3ccccc32)c(-c2ccccc2F)n1	> 100 µM	> 100 µM	> 100 µM	> 100 µM	> 100 µM	> 100 µM			> 100 µM					> 100 µM	2980 µM	
O=C(N/N=C1\SCC(=O)N1c1ccccc1)c1cc2c([nH]c3ccccc32)c(-c2ccccc2F)n1	> 100 µM	> 100 µM	> 100 µM	> 100 µM	> 100 µM	> 100 µM			> 100 µM					> 100 µM	339 µM	
COc1ccc(-c2nc(C(=O)N/N=C3/NC(=O)CS3)cc3c2[nH]c2ccccc23)cc1	1.12 µM	0.49 µM	> 100 µM	9.98 µM	16.5 µM	7.15 µM										
O=C(N/N=C1\SCC(=O)N1c1ccccc1)c1cc2c([nH]c3ccccc32)c(-c2cccc([N+](=O)[O-])c2)n1	0.83 µM	2.36 µM	0.19 µM	1.53 µM	2.28 µM	3.91 µM			1.59 µM					17.2 µM	1170 µM	67.8
CCN1C(=O)CS/C1=N\NC(=O)c1cc2c([nH]c3ccccc32)c(-c2ccccc2Cl)n1	3.97 µM	6.84 µM	0.25 µM		88.9 µM	4.12 µM			0.74 µM					> 100 µM	1400 µM	
CCN1C(=O)CS/C1=N\NC(=O)c1cc2c([nH]c3ccccc32)c(-c2ccc(N(C)C)cc2)n1	2.42 µM	54.9 µM	2.6 µM	6.61 µM	65.7 µM	59 µM			63.3 µM					6.78 µM	1650 µM	243
O=C1CS/C(=N\NC(=O)c2cc3c([nH]c4ccccc43)c(-c3ccccc3)n2)N1	9.88 µM	11.4 µM	28.1 µM	16.3 µM	19.5 µM	18.2 µM			15.8 µM					102 µM	2490 µM	24.4
O=C(NN1C(=O)CSC1c1ccccc1)c1cc2c([nH]c3ccccc32)c(-c2cccc([N+](=O)[O-])c2)n1 (stereo not given)	1.25 µM	> 100 µM	> 100 µM	> 100 µM	> 100 µM	> 100 µM			> 100 µM					2.02 µM	1080 µM	534
CN(C)c1ccc(-c2nc(C(=O)N/N=C3\SCC(=O)N3c3ccccc3)cc3c2[nH]c2ccccc23)cc1	> 100 µM	15 µM	35.4 µM	3.97 µM	38.1 µM	17.9 µM			12.5 µM					50 µM	817 µM	16.4
O=C(N/N=C1\SCC(=O)N1c1ccccc1)c1cc2c([nH]c3ccccc32)c(-c2ccccc2)n1	17.5 µM	28 µM	3.13 µM	13.6 µM	> 100 µM	37.2 µM			17.5 µM					78.9 µM	1480 µM	18.8
CN(C)c1ccc(-c2nc(C(=O)NN3C(=O)CSC3c3ccccc3)cc3c2[nH]c2ccccc23)cc1 (stereo not given)	> 100 µM	> 100 µM	64.5 µM	> 100 µM	> 100 µM	> 100 µM			64.5 µM					0.8 µM	467 µM	592
